Laboratory results from ChEMBL document CHEMBL2331542, “Synthesis and in vitro antibacterial activity of quinolone/naphthyridone derivatives containing 3-alkoxyimino-4-(methyl)aminopiperidine scaffolds” (2013).
Converted amounts (≈) assume the structure as drawn.

Columns and labels:
Format in all cases: functional
[1] = system: Escherichia coli; test: Antibacterial activity against extended-spectrum beta-lactamase-producing Escherichia coli isolate 12-4
In short: (§1)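 MIC determined in vitro by a standard technique and defined as the lowest compound concentration giving complete inhibition of bacterial growth. The Gram-positive and Gram-negative panels were tested alongside gemifloxacin, levofloxacin and ciprofloxacin reference drugs.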

[2] = system: Escherichia coli; test: Antibacterial activity against extended-spectrum beta-lactamase-producing Escherichia coli isolate 12-2; in short: as §1
[3] = system: Escherichia coli; test: Antibacterial activity against extended-spectrum beta-lactamase-producing Escherichia coli isolate 12-1; in short: as §1
[4] = system: Escherichia coli; test: Antibacterial activity against Escherichia coli isolate 12-5; in short: as §1
[5] = system: Escherichia coli; test: Antibacterial activity against Escherichia coli isolate 12-4; in short: as §1
[6] = system: Escherichia coli; test: Antibacterial activity against Escherichia coli isolate 12-1; in short: as §1
[7] = system: Escherichia coli; test: Antibacterial activity against Escherichia coli ATCC 25922; in short: as §1
[8] = system: Streptococcus pneumoniae; test: Antibacterial activity against Streptococcus pneumoniae isolate 12-5; in short: as §1
[9] = system: Streptococcus pneumoniae; test: Antibacterial activity against Streptococcus pneumoniae isolate 12-2; in short: as §1
[10] = system: Staphylococcus epidermidis; test: Antibacterial activity against methicillin-resistant Staphylococcus epidermidis isolate 12-35
In short: (§2)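 MIC determined in vitro by standard techniques, defined as the lowest compound concentration giving complete inhibition of bacterial growth. Gemifloxacin, levofloxacin and ciprofloxacin were tested alongside as reference drugs.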

[11] = system: Staphylococcus epidermidis; test: Antibacterial activity against methicillin-resistant Staphylococcus epidermidis isolate 12-33; in short: as §2
[12] = system: Staphylococcus epidermidis; test: Antibacterial activity against methicillin-resistant Staphylococcus epidermidis isolate 12-5; in short: as §2
[13] = system: Staphylococcus epidermidis; test: Antibacterial activity against methicillin-sensitive Staphylococcus epidermidis isolate 12-3; in short: as §1
[14] = system: Staphylococcus epidermidis; test: Antibacterial activity against methicillin-sensitive Staphylococcus epidermidis isolate 12-2; in short: as §1
[15] = system: Staphylococcus epidermidis; test: Antibacterial activity against methicillin-sensitive Staphylococcus epidermidis isolate 12-1; in short: as §1
[16] = system: Staphylococcus aureus; test: Antibacterial activity against methicillin-resistant Staphylococcus aureus isolate 12-15; in short: as §2
[17] = system: Staphylococcus aureus; test: Antibacterial activity against methicillin-resistant Staphylococcus aureus isolate 12-13; in short: as §2
[18] = system: Staphylococcus aureus; test: Antibacterial activity against methicillin-resistant Staphylococcus aureus isolate 12-3; in short: as §2
[19] = system: Staphylococcus aureus; test: Antibacterial activity against methicillin-sensitive Staphylococcus aureus isolate 12-10; in short: as §1
[20] = system: Staphylococcus aureus; test: Antibacterial activity against methicillin-sensitive Staphylococcus aureus isolate 12-7; in short: as §1
[21] = system: Staphylococcus aureus; test: Antibacterial activity against methicillin-sensitive Staphylococcus aureus isolate 12-6; in short: as §1
[22] = system: Staphylococcus aureus; test: Antibacterial activity against Staphylococcus aureus […]; in short: as §1
[23] = system: Pseudomonas aeruginosa; test: Antibacterial activity against Pseudomonas aeruginosa isolate 12-2; in short: as §1
[24] = system: Pseudomonas aeruginosa; test: Antibacterial activity against Pseudomonas aeruginosa isolate 12-1; in short: as §1
[25] = system: Pseudomonas aeruginosa; test: Antibacterial activity against Pseudomonas aeruginosa ATCC 27853; in short: as §1
[26] = system: Klebsiella pneumoniae; test: Antibacterial activity against extended-spectrum beta-lactamase-producing Klebsiella pneumoniae isolate 12-4; in short: as §1
[27] = system: Klebsiella pneumoniae; test: Antibacterial activity against extended-spectrum beta-lactamase-producing Klebsiella pneumoniae isolate 12-2; in short: as §1
[28] = system: Klebsiella pneumoniae; test: Antibacterial activity against extended-spectrum beta-lactamase-producing Klebsiella pneumoniae isolate 12-1; in short: as §1
[29] = system: Klebsiella pneumoniae; test: Antibacterial activity against Klebsiella pneumoniae isolate 12-4; in short: as §1
[30] = system: Klebsiella pneumoniae; test: Antibacterial activity against Klebsiella pneumoniae isolate 12-2; in short: as §1
[31] = system: Klebsiella pneumoniae; test: Antibacterial activity against Klebsiella pneumoniae isolate 12-1; in short: as §1

SMILES | MIC [2] [µg/mL] | MIC [3] [µg/mL] | MIC [4] [µg/mL] | MIC [5] [µg/mL] | MIC [8] [µg/mL] | MIC [10] [µg/mL] | MIC [11] [µg/mL] | MIC [12] [µg/mL] | MIC [13] [µg/mL] | MIC [14] [µg/mL] | MIC [15] [µg/mL] | MIC [19] [µg/mL] | MIC [20] [µg/mL] | MIC [22] [µg/mL] | MIC [23] [µg/mL] | MIC [26] [µg/mL] | MIC [27] [µg/mL] | MIC [29] [µg/mL] | MIC [30] [µg/mL] | MIC [31] [µg/mL] | other results
CCO/N=C1\CN(c2nc3c(cc2F)c(=O)c(C(=O)O)cn3C2CC2)CCC1NC (configuration not stated) | > 128 | > 128 | > 128 | > 128 | 0.25 (≈ 0.599 µM) | 1 (≈ 2.4 µM) | 0.25 (≈ 0.599 µM) | 1 (≈ 2.4 µM) | 1 (≈ 2.4 µM) | 4 (≈ 9.58 µM) | 1 (≈ 2.4 µM) | 0.5 (≈ 1.2 µM) | 32 (≈ 76.7 µM) | 0.5 (≈ 1.2 µM) | 128 (≈ 307 µM) | > 128 | > 128 | 2 (≈ 4.79 µM) | 4 (≈ 9.58 µM) | 4 (≈ 9.58 µM) | MIC [1]: 32 µg/mL (≈ 76.7 µM); MIC [6]: 32 µg/mL (≈ 76.7 µM); MIC [7]: 4 µg/mL (≈ 9.58 µM); MIC [9]: 0.25 µg/mL (≈ 0.599 µM); MIC [16]: 4 µg/mL (≈ 9.58 µM); MIC [17]: 4 µg/mL (≈ 9.58 µM); MIC [18]: 4 µg/mL (≈ 9.58 µM); MIC [21]: 0.25 µg/mL (≈ 0.599 µM); MIC [24]: 128 µg/mL (≈ 307 µM); MIC [25]: 4 µg/mL (≈ 9.58 µM); MIC [28]: 64 µg/mL (≈ 153 µM)
O=C(O)c1cn(C2CC2)c2cc(N3CCNCC3)c(F)cc2c1=O [CIPROFLOXACIN] | – | – | – | – | – | 0.015 (≈ 0.0453 µM) | 0.015 (≈ 0.0453 µM) | 0.015 (≈ 0.0453 µM) | 0.06 (≈ 0.181 µM) | 0.5 (≈ 1.51 µM) | 0.06 (≈ 0.181 µM) | 0.25 (≈ 0.754 µM) | 64 (≈ 193 µM) | 0.25 (≈ 0.754 µM) | 16 (≈ 48.3 µM) | 4 (≈ 12.1 µM) | 4 (≈ 12.1 µM) | 0.125 (≈ 0.377 µM) | 0.125 (≈ 0.377 µM) | 0.03 (≈ 0.0905 µM) | MIC [28]: 2 µg/mL (≈ 6.04 µM)
C[C@H]1COc2c(N3CCN(C)CC3)c(F)cc3c(=O)c(C(=O)O)cn1c23.C[C@H]1COc2c(N3CCN(C)CC3)c(F)cc3c(=O)c(C(=O)O)cn1c23.O [LEVOFLOXACIN] | 16 | 16 | 8 | 8 | 0.125 | 0.125 | 8 | 0.125 | 0.25 | 0.25 | 0.25 | 0.06 | 32 | 0.125 | 16 | 4 | 8 | 0.25 | 0.06 | 0.06 | MIC [9]: 0.125 µg/mL; MIC [16]: 0.125 µg/mL; MIC [17]: 0.125 µg/mL; MIC [18]: 0.125 µg/mL; MIC [21]: 0.125 µg/mL
